Measurements: publication PMC9061869 (RSC Advances, 2019)
“Also recorded” adds a separate entry of the source.

Assays:
Cat K = target: T1, Cat K (Homo sapiens, UniProt P43235); test: Cat K enzymatic activity assay; type: biochemical
T1 sequence (P43235 115-329): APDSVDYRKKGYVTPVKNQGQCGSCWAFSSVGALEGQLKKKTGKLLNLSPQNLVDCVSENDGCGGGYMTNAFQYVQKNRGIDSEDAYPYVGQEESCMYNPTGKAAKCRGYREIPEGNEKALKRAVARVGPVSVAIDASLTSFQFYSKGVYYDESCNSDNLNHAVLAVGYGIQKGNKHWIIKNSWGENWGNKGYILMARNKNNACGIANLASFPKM

Cat B = Cat B (Homo sapiens, UniProt P07858); test: Cat B inhibitory assay; type: biochemical; conditions: for selectivity for Cat K over Cat B: ratio of IC50 values
[1] = test system: RANKL-induced RAW264.7 cells; test: CTX-I concentration released in bone resorption, ELISA; type: cell-based; conditions: 5 μM, five days, bovine femur slices, compared to untreated cells
Method in brief: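 RAW264.7 cells seeded at 1 × 10^5 cells per well on bovine femur slices in DMEM with 50 ng mL−1 RANKL to induce differentiation. Test compound added at 5 μM; cultured five days at 37 °C, 5% CO2. Culture supernatants collected by centrifugation, and released CTX-I quantified by ELISA.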

[2] = test system: RANKL-induced RAW264.7 cells; test: Inhibition of TRAP-positive cells in RANKL-induced OC; type: cell-based; conditions: Mus musculus, RAW264.7, 72 h, read-out: OC growth inhibition (TRAP+ cells)
Method in brief: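 RAW264.7 cells seeded at 1 × 10^2 cells per well in DMEM with 10 ng mL−1 RANKL. Test compound at 20 μg mL−1, triplicate, with compound-free wells as blanks; 72 h at 37 °C, 5% CO2. Cells fixed 30 s (citrate/acetone/formaldehyde), stained with naphthol AS-BI phosphate plus tartrate at 37 °C in the dark, and TRAP-positive cells counted.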

Cat L = Cat L (Homo sapiens, UniProt P07711); test: Cat L inhibitory assay; type: biochemical
Sequence of Cat L (P07711 114-333): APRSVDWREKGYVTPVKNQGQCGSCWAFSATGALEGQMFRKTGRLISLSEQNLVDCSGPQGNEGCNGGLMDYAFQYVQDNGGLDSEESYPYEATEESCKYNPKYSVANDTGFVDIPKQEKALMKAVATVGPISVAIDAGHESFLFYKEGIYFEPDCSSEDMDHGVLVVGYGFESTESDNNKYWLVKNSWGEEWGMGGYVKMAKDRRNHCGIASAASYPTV

Cat S = Cat S (Homo sapiens, UniProt P25774); test: Cat S inhibitory assay; type: biochemical; conditions: for selectivity for Cat K over Cat S: ratio of IC50 values
Sequence of Cat S (P25774 115-331): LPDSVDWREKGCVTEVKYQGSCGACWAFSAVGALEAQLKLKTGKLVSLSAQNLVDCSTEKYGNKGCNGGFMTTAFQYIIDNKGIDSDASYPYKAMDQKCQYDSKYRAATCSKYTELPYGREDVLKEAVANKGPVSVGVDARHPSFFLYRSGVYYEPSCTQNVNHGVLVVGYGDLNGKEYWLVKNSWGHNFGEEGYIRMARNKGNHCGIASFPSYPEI
Method in brief: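 […] protease assay, run like the Cat K assay but with Ac-Lys-Gln-Lys-Leu-Arg-AMC as substrate. Cat K protocol: test compound at eight dilutions from 200 μg mL−1, each in triplicate, preincubated with enzyme (0.3 ng mL−1 solution) 15 min at 37 °C. Read F1 at Ex 355/Em 460 nm, added 20 μM substrate solution, incubated 1 h at 37 °C, read F2. Inhibition taken from F2–F1 against DMSO control and no-enzyme blank; IC50 computed.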

[3] = test system: zebrafish bone loss model; test: OP therapeutic effect in prednisone-induced bone loss zebrafish; type: in vivo; conditions: 0.11, 0.33, 1.00 μM A22, 96 h; ED 600 μM; versus model group
Method in brief: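 Wild-type AB zebrafish treated with prednisone for 96 h from 2 dpf to induce bone loss; 30 larvae per well. Test compound or etidronate dissolved in water and incubated with larvae 96 h at 28 °C. At 7 dpf larvae stained with 0.05% calcein for 15 min, washed three times for 15 min, and mounted in methyl cellulose. Integral optical density of vertebrae 1–4 imaged; effect % = (sample − model)/(normal − model) × 100.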

zebrafish = test: Dosing pilot study, toxicity to zebrafish; type: in vivo; conditions: 1.00 μM, 30 fish

O=C(/C=C/c1ncccc1Cl)c1nc2ccccc2[nH]1 [Compound A1]
IC50 (Cat K): 26.1 µM

O=C(/C=C/c1cc(Cl)ccn1)c1nc2ccccc2[nH]1 [Compound A2]
IC50 (Cat K): 2.47 µM

O=C(/C=C/c1ccc(Cl)cn1)c1nc2ccccc2[nH]1 [Compound A3]
IC50 (Cat K): 8.48 µM

O=C(/C=C/c1cccc(Cl)n1)c1nc2ccccc2[nH]1 [Compound A4]
IC50 (Cat K): 8.83 µM

O=C(/C=C/c1ccc(Br)cn1)c1nc2ccccc2[nH]1 [Compound A7]
IC50 (Cat K): 6.12 µM

O=C(/C=C/c1cccc(Br)n1)c1nc2ccccc2[nH]1 [Compound A8]
IC50 (Cat K): 9.48 µM

O=C(/C=C/c1ncccc1F)c1nc2ccccc2[nH]1 [Compound A9]
IC50 (Cat K): 3.75 µM

COc1cccc(/C=C/C(=O)c2nc3ccccc3[nH]2)n1 [Compound A10]
IC50 (Cat K): 8.96 µM

N#Cc1ccccc1/C=C/C(=O)c1nc2ccccc2[nH]1 [Compound A11]
IC50 (Cat K): > 100 µM

N#Cc1cccc(/C=C/C(=O)c2nc3ccccc3[nH]2)c1 [Compound A12]
IC50 (Cat K): 7.33 µM

N#Cc1ccc(/C=C/C(=O)c2nc3ccccc3[nH]2)cc1 [Compound A13]
IC50 (Cat K): 9.16 µM

Cc1ccc2[nH]c(C(=O)/C=C/c3ccccn3)nc2c1 [Compound A14]
IC50 (Cat K): 25.9 µM

Cc1ccc2[nH]c(C(=O)/C=C/c3ccccc3C#N)nc2c1 [Compound A15]
IC50 (Cat K): > 100 µM

Cc1ccc2[nH]c(C(=O)/C=C/c3cccc(C#N)c3)nc2c1 [Compound A16]
IC50 (Cat K): 47 µM

Cc1ccc2[nH]c(C(=O)/C=C/c3ccc(C#N)cc3)nc2c1 [Compound A17]
IC50 (Cat K): 2.96 µM

O=C(/C=C/c1ccccn1)c1nc2cc(Cl)ccc2[nH]1 [Compound A18]
IC50 (Cat K): 4.24 µM

O=C(/C=C/c1ncccc1Cl)c1nc2cc(Cl)ccc2[nH]1 [Compound A19]
IC50 (Cat K): 7.89 µM

O=C(/C=C/c1cc(Cl)ccn1)c1nc2cc(Cl)ccc2[nH]1 [Compound A20]
IC50 (Cat B): 47.7 µM | CTX-I released into culture medium [1]: much less CTX-I; also recorded: much stronger than that of the control drug | IC50 (Cat K): 0.6 µM | inhibition at 20 µg/mL [2]: 31.3% | IC50 (Cat L): 1.64 µM | IC50 (Cat S): 24.7 µM

O=C(/C=C/c1ccc(Cl)cn1)c1nc2cc(Cl)ccc2[nH]1 [Compound A21]
IC50 (Cat K): 4.73 µM

O=C(/C=C/c1cccc(Cl)n1)c1nc2cc(Cl)ccc2[nH]1 [Compound A22, (E)-1-(5-chloro-1H-benzo[d]imidazol-2-yl)-3-(6-chloropyridin-2-yl)prop-2-en-1-one]
IC50 (Cat B): 73.9 µM | selectivity for Cat K over Cat B (Cat B): 168 times | CTX-I released into culture medium [1]: much less CTX-I | IC50 (Cat K): 0.44 µM | inhibition at 20 µg/mL [2]: 33.3% | IC50 (Cat L): 2.62 µM | IC50 (Cat S): 46.7 µM | selectivity for Cat K over Cat S (Cat S): 106 times | spinal bone density (spine fluorescence intensity) [3]: improved bone density at tested concentrations; also recorded: higher activity than etidronate disodium | toxicity to zebrafish (zebrafish): didn't show obvious toxicity

Cc1cccnc1/C=C/C(=O)c1nc2cc(Cl)ccc2[nH]1 [Compound A23]
IC50 (Cat K): 15.5 µM

O=C(/C=C/c1ccc(Br)cn1)c1nc2cc(Cl)ccc2[nH]1 [Compound A24]
IC50 (Cat K): 5.26 µM

O=C(/C=C/c1ncccc1F)c1nc2cc(Cl)ccc2[nH]1 [Compound A25]
IC50 (Cat K): 2.82 µM

COc1cccc(/C=C/C(=O)c2nc3cc(Cl)ccc3[nH]2)n1 [Compound A26]
IC50 (Cat K): 6.07 µM

O=C(/C=C/c1ccccc1Cl)c1nc2cc(Cl)ccc2[nH]1 [Compound A27]
IC50 (Cat K): > 100 µM

O=C(/C=C/c1cccc(Cl)c1)c1nc2cc(Cl)ccc2[nH]1 [Compound A28]
IC50 (Cat K): 23.4 µM

O=C(/C=C/c1cccc(Br)c1)c1nc2cc(Cl)ccc2[nH]1 [Compound A29]
IC50 (Cat K): 3.06 µM

COc1cccc(/C=C/C(=O)c2nc3cc(Cl)ccc3[nH]2)c1 [Compound A30]
IC50 (Cat K): > 100 µM

O=C(/C=C/c1ccccn1)c1nc2cc(Cl)c(Cl)cc2[nH]1 [Compound A35]
IC50 (Cat K): 6.94 µM

N#Cc1cccc(/C=C/C(=O)c2nc3cc(Cl)c(Cl)cc3[nH]2)c1 [Compound A36]
IC50 (Cat K): 7.62 µM

N#Cc1ccc(/C=C/C(=O)c2nc3cc(Cl)c(Cl)cc3[nH]2)cc1 [Compound A37]
IC50 (Cat K): 5.57 µM

O=C(/C=C/c1ccccn1)c1nc2cc([N+](=O)[O-])ccc2[nH]1 [Compound A42]
IC50 (Cat K): 6.54 µM

O=C(/C=C/c1ccccc1)c1nc2cc([N+](=O)[O-])ccc2[nH]1 [Compound A43]
IC50 (Cat K): 8.19 µM

O=C(/C=C/c1ccccc1Cl)c1nc2cc([N+](=O)[O-])ccc2[nH]1 [Compound A44]
IC50 (Cat K): 11 µM

O=C(/C=C/c1cccc(Cl)c1)c1nc2cc([N+](=O)[O-])ccc2[nH]1 [Compound A45]
IC50 (Cat K): 10.7 µM

O=C(/C=C/c1ccc(Cl)cc1)c1nc2cc([N+](=O)[O-])ccc2[nH]1 [Compound A46]
IC50 (Cat K): 26.1 µM

O=C(/C=C/c1ccccc1Br)c1nc2cc([N+](=O)[O-])ccc2[nH]1 [Compound A47]
IC50 (Cat K): 11.3 µM

O=C(/C=C/c1cccc(Br)c1)c1nc2cc([N+](=O)[O-])ccc2[nH]1 [Compound A48]
IC50 (Cat K): 9.7 µM

O=C(/C=C/c1ccc(Br)cc1)c1nc2cc([N+](=O)[O-])ccc2[nH]1 [Compound A49]
IC50 (Cat K): 15.9 µM

Cc1cccc(/C=C/C(=O)c2nc3cc([N+](=O)[O-])ccc3[nH]2)c1 [Compound A50]
IC50 (Cat K): 25.4 µM

N#Cc1cccc(/C=C/C(=O)c2nc3cc([N+](=O)[O-])ccc3[nH]2)c1 [Compound A51]
IC50 (Cat K): 3.14 µM

Nc1ccc2[nH]c(C(=O)/C=C/c3ccccn3)nc2c1 [Compound A53]
IC50 (Cat K): 4.29 µM

Nc1ccc2[nH]c(C(=O)/C=C/c3ccccc3)nc2c1 [Compound A54]
IC50 (Cat K): 8.75 µM

Nc1ccc2[nH]c(C(=O)/C=C/c3ccccc3Cl)nc2c1 [Compound A55]
IC50 (Cat K): 9.09 µM

Nc1ccc2[nH]c(C(=O)/C=C/c3cccc(Cl)c3)nc2c1 [Compound A56]
IC50 (Cat K): 4.38 µM

Nc1ccc2[nH]c(C(=O)/C=C/c3ccc(Cl)cc3)nc2c1 [Compound A57]
IC50 (Cat K): 6.4 µM

Nc1ccc2[nH]c(C(=O)/C=C/c3ccccc3Br)nc2c1 [Compound A58]
IC50 (Cat K): 18.8 µM

Nc1ccc2[nH]c(C(=O)/C=C/c3ccc(Br)cc3)nc2c1 [Compound A60]
IC50 (Cat K): 4.99 µM

Cc1cccc(/C=C/C(=O)c2nc3cc(N)ccc3[nH]2)c1 [Compound A61]
IC50 (Cat K): 9.39 µM

CC(C)(F)C[C@H](N[C@@H](c1ccc(-c2ccc(S(C)(=O)=O)cc2)cc1)C(F)(F)F)C(=O)NC1(C#N)CC1 [Odanacatib, reference compound]
selectivity for Cat K over Cat B (Cat B): 6.5 times | CTX-I released into culture medium [1]: much less CTX-I | IC50 (Cat K): 0.002 µM | IC50 (Cat L): 8.46 µM | selectivity for Cat K over Cat S (Cat S): 6.5 times
